Calls of active or inactive are those of the source. The calls are words filed in the database; no cut-off is given here.
These compounds were tested on Rattus norvegicus (assay: Concentration of compound intraperitoneally in passive cutaneous anaphylaxis (PCA) model for 50% inhibition in Sprague-Dawley rat). Conditions: ip, read-out: ID50 (the source's name).
Assay type: functional
How it was run: (§1)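 Rat passive cutaneous anaphylaxis in Sprague-Dawley rats. Compounds given ip as a Klucel suspension at 5, 1.25 and/or 0.31 mg/kg (some at 10, 2.5 and 0.63 mg/kg ip), six animals per dose. MED is the lowest dose giving >50% inhibition with p ≤ 0.05 (Student's t test). Where data sufficed, ID50 with 95% confidence range was derived from experiments of six animals each.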

Structure (SMILES) | ED50 [mg/kg]
O=C([O-])c1cc(=O)c2c(OCC(O)COc3cccc4oc(C(=O)[O-])cc(=O)c34)cccc2o1.[Na+].[Na+] [CROMOLYN SODIUM] | 2.6

Species: Rattus norvegicus
Experiment: Concentration of compound perorally in passive cutaneous anaphylaxis (PCA) model for 50% inhibition in Sprague-Dawley rat; IN-Ineffective
Assay type: functional, organism-based
Conditions: not given
How it was run: (§2)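 Sprague-Dawley rat passive cutaneous anaphylaxis with oral dosing of a Klucel suspension at 10, 5 and/or 2.5 mg/kg, six animals per dose. MED po is the lowest dose producing >50% inhibition at p ≤ 0.05 (Student's t test).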

Structure (SMILES) | ID50
O=C([O-])c1cc(=O)c2c(OCC(O)COc3cccc4oc(C(=O)[O-])cc(=O)c34)cccc2o1.[Na+].[Na+] [CROMOLYN SODIUM] | inactive

Species: Rattus norvegicus
Experiment: Minimum effective dose (MED) perorally in passive cutaneous anaphylaxis (PCA) model for 50% inhibition in Sprague-Dawley rat
Assay type: functional
Conditions: po, read-out: MED
How it was run: as §2

Structure (SMILES) | minimal effective dose [mg/kg]
Cn1c2ccccc2n2c(=O)c(C(=O)O)cnc12 | > 10
O=c1cc(-c2nn[nH]n2)nc2oc3ccccc3n12 | > 10
Cn1c2ccccc2n2c(=O)cc(C(=O)O)nc12 | > 10
O=c1c(-c2nnn[nH]2)cnc2oc3ccccc3n12 | 5
O=c1c(-c2nnn[nH]2)cnc2sc3ccccc3n12 | > 10
O=C(O)c1cnc2sc3ccccc3n2c1=O | > 10
Cn1c2ccccc2n2c(=O)c(C(=O)Nc3nn[nH]n3)cnc12 | > 10
O=C(Nc1nn[nH]n1)c1cc(=O)n2c(n1)oc1ccccc12 | > 10
Cn1c2ccccc2n2c(=O)cc(C(=O)Nc3nn[nH]n3)nc12 | 10
O=C(Nc1nn[nH]n1)c1cc(=O)n2c(n1)sc1ccccc12 | > 10
O=C(O)c1cc(=O)n2c(n1)oc1ccccc12 | > 10
O=C(O)c1cnc2oc3ccccc3n2c1=O | > 10
O=C(O)c1cc(=O)n2c(n1)sc1ccccc12 | > 10
O=c1cc(-c2nn[nH]n2)nc2sc3ccccc3n12 | > 10
Cn1c2ccccc2n2c(=O)c(-c3nnn[nH]3)cnc12 | 2.5
O=C(Nc1nn[nH]n1)c1cnc2sc3ccccc3n2c1=O | > 10
O=C(Nc1nn[nH]n1)c1cnc2oc3ccccc3n2c1=O | 10

The compounds below were run on Rattus norvegicus (assay: Minimum effective dose (MED) intraperitoneally in passive cutaneous anaphylaxis (PCA) model for 50% inhibition in Sprague-Dawley rat). Conditions: ip, read-out: MED.
Assay type: functional
How it was run: as §1

Structure (SMILES) | minimal effective dose [mg/kg]
Cn1c2ccccc2n2c(=O)c(C(=O)O)cnc12 | 0.63
O=c1cc(-c2nn[nH]n2)nc2oc3ccccc3n12 | 1.25
Cn1c2ccccc2n2c(=O)cc(C(=O)O)nc12 | > 5
O=c1c(-c2nnn[nH]2)cnc2oc3ccccc3n12 | 1.25
Cn1c2ccccc2n2c(=O)cc(-c3nn[nH]n3)nc12 | 5
O=c1c(-c2nnn[nH]2)cnc2sc3ccccc3n12 | 1.25
O=C(O)c1cnc2sc3ccccc3n2c1=O | > 5
Cn1c2ccccc2n2c(=O)c(C(=O)Nc3nn[nH]n3)cnc12 | 0.31
O=C(Nc1nn[nH]n1)c1cc(=O)n2c(n1)oc1ccccc12 | 1.25
Cn1c2ccccc2n2c(=O)cc(C(=O)Nc3nn[nH]n3)nc12 | 1.25
O=C(Nc1nn[nH]n1)c1cc(=O)n2c(n1)sc1ccccc12 | 1.25
O=C(O)c1cc(=O)n2c(n1)oc1ccccc12 | 5
O=C(O)c1cnc2oc3ccccc3n2c1=O | > 5
O=C(O)c1cc(=O)n2c(n1)sc1ccccc12 | > 5
O=c1cc(-c2nn[nH]n2)nc2sc3ccccc3n12 | 5
Cn1c2ccccc2n2c(=O)c(-c3nnn[nH]3)cnc12 | 0.31
O=C(Nc1nn[nH]n1)c1cnc2sc3ccccc3n2c1=O | 1.25
O=C(Nc1nn[nH]n1)c1cnc2oc3ccccc3n2c1=O | 1.25

From ChEMBL document CHEMBL1122220, “Synthesis and antiallergic activity of some acidic derivatives of 4H-pyrimido[2,1-b]benzazol-4-ones” (1983)
